Assay outcomes deposited in PubChem by The Scripps Research Institute Molecular Screening Center.
NR2F2 inh – blocks human COUP-TFII nuclear receptor; P24468; HEK293T NGFI-A luciferase reporter, luminescence; inhibition, % at 8.6 µM; actives 0.7% (n = 370,000); AID 686940;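 active = inhibition above a per-plate cutoff, mean inhibition of test wells between control levels plus 3 SD, cut at about 38% in these data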;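 also: cells cotransfected with COUP-TFII expression vector driving the NGFI-A reporter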
NR2E3 ag-1 – human photoreceptor-specific nuclear receptor agonism; CHO-S Gal4-NCOR/VP16-NR2E3 two-hybrid, luciferase; inhibition of corepressor binding, % at 3.98 µM; actives 0.35% (n = 360,000);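 active = inhibition above the mean of all tested compounds plus 3 SD, cut at about 70% in these data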;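 also: higher means lower luciferase signal from less NR2E3 corepressor binding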
Target sequence (Q9Y5X4 whole entry, looked up, the tested form may be a part): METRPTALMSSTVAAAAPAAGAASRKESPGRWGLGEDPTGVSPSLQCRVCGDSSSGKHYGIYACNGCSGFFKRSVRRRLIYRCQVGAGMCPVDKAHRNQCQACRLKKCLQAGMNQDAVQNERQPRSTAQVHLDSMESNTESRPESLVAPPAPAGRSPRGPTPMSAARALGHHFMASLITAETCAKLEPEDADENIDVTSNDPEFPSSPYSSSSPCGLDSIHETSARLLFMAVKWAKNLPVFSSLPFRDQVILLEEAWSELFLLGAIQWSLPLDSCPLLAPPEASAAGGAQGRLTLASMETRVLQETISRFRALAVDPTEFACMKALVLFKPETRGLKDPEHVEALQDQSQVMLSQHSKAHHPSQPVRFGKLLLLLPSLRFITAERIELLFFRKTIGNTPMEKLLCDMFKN
GalR3 antagonist – blocks the human galanin receptor 3; HEK293 GalR3-CNG cAMP membrane potential fluorescence; galR3 body fused to GalR1 C-terminus; O60755; actives 0.44% (n = 360,000); AID 651719; inhibition, % at 3 µM;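 active = inhibition above the screen-wide average plus 3 SD, cut at about 13% in these data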;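 also: forskolin and galanin both at EC90 stimulate the cells; cAMP rise reported by CNG channel membrane potential dye signal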
SMARCA2 activ – increases SMARCA2 function in MMTV reporter cells | activation, % at 9.1 µM | actives 1% (n = 370,000) | MG213 cells, MMTV-luciferase reporter, dexamethasone, overnight; in the data active = activation above about 7.8%
NR2E3 ag-2 – activates human photoreceptor nuclear receptor NR2E3; GST-NR2E3/biotin-RetCOR TR-FRET, 1536-well; actives 0.12% (n = 320,000); inhibition of corepressor binding, % at 4.78 µM;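 active = percent inhibition above the cutoff of mean plus 3 SD of all tested compounds, set per screening campaign, cut at about 20% in these data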
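Material: NR2E3–RetCOR corepressor complex / Incubation: Compound–protein incubation for 5 h at 4 °C / Dosing: compound at 4.8 µM, single dose / Detection: time-resolved FRET / Benchmarks: high control biotin, low control 0.6% DMSO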
SMARCA2 conf – confirmation of SMARCA2 (BRM) function activators; actives 30% (n = 3,500); AID 652260; MG213 cells, MMTV-luciferase with dexamethasone, luminescence, overnight; MG213 cells expressing E1A, Rb sequestered; DMSO wells 0%, reference activator 100%; activation, % at 9.1 µM; shares compounds with SMARCA2 activ;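 active = activation above its plate's cutoff, the mean activation of tested wells plus 3 SD, cut at about 7.9% in these data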
VP16 Luc act – activates GAL4-VP16 luciferase, flagging SMARCA2 activator hits. HEK293 GAL4-VP16 pG5luc reporter, luciferase luminescence; scaled: DMSO wells 0%, SAHA wells 100%. AID 686939. activation, % at 9.1 µM. actives 41% (n = 3,500). shares compounds with SMARCA2 activ;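 active = activation above the solvent-only control well mean plus 3 SD, averaged across control plates, cut at about 5.2% in these data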
Hits are given with their value; – = inactive; · = no result given. In the library only some 2.2% were active in any assay of this set; here they are far more common.

SMILES	NR2F2 inh	NR2E3 ag-1	GalR3 antagonist	SMARCA2 activ	NR2E3 ag-2	SMARCA2 conf	VP16 Luc act
Cc1nc(NCCc2cnc[nH]2)c2oc3ccccc3c2n1	–	–	–	–	–	·	·
COc1ccc(-c2ccc(SCC(=O)N3c4ccccc4CC3C)nn2)cc1OC (stereo not drawn)	–	–	–	13	–	–	–
O=C(CSC1=Nc2ccccc2C2=NC(Cc3c[nH]c4ccccc34)C(=O)N12)NC1CCCCC1 (stereo not drawn)	–	–	–	8.6	–	–	–
CC(=O)c1c(C)nc(-c2ccc(Cl)cc2)nc1N	–	–	–	10	–	–	11
S=C(NNC(=S)Nc1ccc(Cl)cc1)NNc1ccccc1	–	–	–	–	·	·	·
CCOc1ccc(C(=O)c2ccc(OCC)c(N)c2)cc1N	–	–	–	8.6	–	–	6.5
O=C(N/N=C/c1ccc2c(c1)OCO2)c1ccc2c(c1)OCCO2	–	–	–	10	–	–	–
O=C(Nc1ccc(OC(F)(F)F)cc1)Nc1c(-c2ccccc2)nc2ncccn12	–	·	·	–	·	·	·
Cc1ccc(C(=O)NCCN2C(=O)C3C4C=CC(C4)C3C2=O)cc1 (stereo not drawn)	–	·	·	–	·	·	·
O=C(Cc1ccc(Cl)c(Cl)c1)Nc1ccc(S(=O)(=O)Nc2ccon2)cc1	–	·	·	–	·	·	·
CCOc1ccc2nc(SCC#N)c(C#N)cc2c1	–	–	–	8.8	–	7.8	6.6
CCCCn1nnnc1C1c2ccccc2OCC(=O)N1Cc1ccc2c(c1)OCO2 (stereo not drawn)	–	·	·	–	·	·	·
CCOc1ccccc1N(CC(=O)Nc1ccc(S(=O)(=O)N2CCOCC2)cc1)S(C)(=O)=O	–	–	–	11.7	–	–	–
CC(=O)c1c(C)nc(-c2ccc(Cl)cc2)nc1N=CN(C)C	–	–	–	–	–	·	·
COc1ccc(NC(=O)C2CCN(S(=O)(=O)c3ccc4c(c3)NC(=O)C(C)S4)CC2)cc1 (stereo not drawn)	–	–	–	–	–	·	·
O=S1(=O)c2ccccc2-c2c(nnn2Cc2ccccc2)CN1C1CC1	–	·	·	–	·	·	·
O=C(N/N=C/c1ccc2c(c1)OCO2)c1cccs1	–	–	–	9.2	–	11	7.8
Cc1cc(C)cc(C(=O)OCCCN(C)C2CN(Cc3cn(Cc4cccc(F)c4)nn3)S(=O)(=O)C2)c1 (stereo not drawn)	–	·	·	–	·	·	·
O=C(c1cc(-c2ccccc2)on1)N1CCC(Oc2cccnc2)CC1	–	·	·	–	·	·	·
Nc1ccc(/C=C/C(=O)c2cccs2)cc1	–	–	–	12	–	9.1	6.8
CC(=O)Nc1cccc(C(=O)N/N=C/c2cccc(C)n2)c1	–	–	–	11	–	–	–
CN(Cc1ccccc1F)C(=O)C1CCC(CNS(=O)(=O)c2cccc3cccnc23)CC1 (stereo not drawn)	–	·	·	–	·	·	·
O=C(Nc1ccccc1Cl)c1ccc([N+](=O)[O-])o1	–	–	–	9.0	–	18	–
Cc1cccc(NC(=O)c2ccc([N+](=O)[O-])o2)n1	–	–	–	11	–	15	–
COc1ccc(C[N+]2=C(N)NC3=C(C)Cn4c(=O)n(-c5ccccc5)c(=O)n4C3C2)c(OC)c1 (stereo not drawn)	–	·	·	–	·	·	·
SMILES	NR2F2 inh	NR2E3 ag-1	GalR3 antagonist	SMARCA2 activ	NR2E3 ag-2	SMARCA2 conf	VP16 Luc act
Cc1ccc(-n2[nH]c(=O)c3cccnc32)cc1	–	–	–	–	–	·	·
O=C(NCCc1ccc(Cl)cc1)c1ccc2nccnc2c1	–	–	–	9.4	–	9.6	9.9
COc1ccc(/C(N)=N/OC(=O)c2ccc3c(c2)OCO3)cc1OC	–	–	–	11.6	–	9.7	16.9
CCOC(=O)c1ccc(CNCc2ccc(C)cc2)cc1	–	–	–	9.1	–	–	–
CCOc1cc(/C=C/c2cc(C(F)(F)F)[nH]c(=O)n2)ccc1O	–	–	–	–	–	·	·
CC(=O)Oc1ccc(C2=Cc3ccc(OC(C)=O)cc3OC2C)cc1 (stereo not drawn)	–	–	–	8.2	·	8.0	6.5
C[C@H]1C2CC(OC(=O)NCCCc3ccccc3)C(C2)[C@H]2CCCCN21 (stereo partly drawn)	–	·	·	–	·	·	·
COc1ccc(-c2cc(C(=O)N3CCCCC3)no2)cc1OC	–	–	–	8.7	–	–	5.3
Cc1ccsc1C(=O)N/N=C/c1ccc2c(c1)OCO2	–	–	–	–	–	·	·
Oc1cc(Nc2ccccc2)cc2cccnc12	–	–	–	–	·	·	·
